Measured values taken from ChEMBL document CHEMBL1142359 (J Med Chem, 2008).
One block for each compound: values may come before it.

Legend:
[1] = biological target: T1, Sodium/glucose cotransporter 2 (Homo sapiens, UniProt P31639); experiment: Inhibition of human SGLT2 expressed in CHO cells assessed as inhibition of [14C]AMG accumulation; type: cell-based
T1 sequence (P31639 whole entry): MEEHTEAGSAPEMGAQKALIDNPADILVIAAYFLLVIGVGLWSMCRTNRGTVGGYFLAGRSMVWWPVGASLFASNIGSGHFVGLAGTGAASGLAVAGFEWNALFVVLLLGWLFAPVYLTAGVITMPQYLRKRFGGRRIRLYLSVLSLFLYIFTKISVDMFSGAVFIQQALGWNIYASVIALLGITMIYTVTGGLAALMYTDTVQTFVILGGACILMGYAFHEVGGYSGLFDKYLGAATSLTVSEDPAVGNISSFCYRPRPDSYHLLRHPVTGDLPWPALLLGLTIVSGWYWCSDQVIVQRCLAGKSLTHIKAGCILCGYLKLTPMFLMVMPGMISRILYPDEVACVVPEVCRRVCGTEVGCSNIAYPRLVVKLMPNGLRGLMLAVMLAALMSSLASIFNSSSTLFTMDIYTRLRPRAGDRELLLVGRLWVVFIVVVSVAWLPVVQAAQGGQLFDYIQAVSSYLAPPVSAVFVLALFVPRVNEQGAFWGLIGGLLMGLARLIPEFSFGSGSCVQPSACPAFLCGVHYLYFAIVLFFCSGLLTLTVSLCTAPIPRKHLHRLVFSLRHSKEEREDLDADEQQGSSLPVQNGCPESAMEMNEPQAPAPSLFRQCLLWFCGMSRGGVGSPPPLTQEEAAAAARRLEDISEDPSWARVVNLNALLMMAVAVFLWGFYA
Outline: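 Radiolabeled α-methyl-D-glucopyranoside accumulation in Chinese hamster ovary cells stably expressing human or rat SGLT2. EC50 is taken as inhibition of that uptake. The assay was run in protein-free buffer, and n is given per value.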

[2] = Fraction unbound in rat serum at 10 uM
[3] = Clearance in rat at 1 mg/kg, po after 1.7 hrs; conditions: in vivo
[4] = Elimination half life in intra arterially dosed monkey; conditions: rhesus monkey, in vivo
[5] = biological target: T2, Solute carrier family 2, facilitated glucose transporter member 4 (Homo sapiens) (UniProt P14672); conditions: 20 uM
T2 sequence (whole entry): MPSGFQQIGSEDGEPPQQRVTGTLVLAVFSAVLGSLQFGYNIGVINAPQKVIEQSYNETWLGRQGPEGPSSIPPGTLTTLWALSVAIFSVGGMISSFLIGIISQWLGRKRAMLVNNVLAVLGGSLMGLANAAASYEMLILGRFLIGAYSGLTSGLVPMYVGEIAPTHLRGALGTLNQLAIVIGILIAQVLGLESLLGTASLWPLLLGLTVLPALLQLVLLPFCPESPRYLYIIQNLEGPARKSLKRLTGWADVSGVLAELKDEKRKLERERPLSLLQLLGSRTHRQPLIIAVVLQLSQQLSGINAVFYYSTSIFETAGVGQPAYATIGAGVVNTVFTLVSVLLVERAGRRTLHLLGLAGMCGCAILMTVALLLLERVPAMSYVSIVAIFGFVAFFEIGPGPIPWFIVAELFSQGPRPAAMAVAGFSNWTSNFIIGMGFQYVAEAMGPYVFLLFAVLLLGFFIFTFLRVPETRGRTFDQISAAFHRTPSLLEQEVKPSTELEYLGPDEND

[6] = biological target: T3, Sodium/glucose cotransporter 2 (Rattus norvegicus, UniProt P53792); experiment: Inhibition of rat SGLT2 expressed in CHO cells assessed as inhibition of [14C]AMG accumulation
T3 sequence (P53792 whole entry): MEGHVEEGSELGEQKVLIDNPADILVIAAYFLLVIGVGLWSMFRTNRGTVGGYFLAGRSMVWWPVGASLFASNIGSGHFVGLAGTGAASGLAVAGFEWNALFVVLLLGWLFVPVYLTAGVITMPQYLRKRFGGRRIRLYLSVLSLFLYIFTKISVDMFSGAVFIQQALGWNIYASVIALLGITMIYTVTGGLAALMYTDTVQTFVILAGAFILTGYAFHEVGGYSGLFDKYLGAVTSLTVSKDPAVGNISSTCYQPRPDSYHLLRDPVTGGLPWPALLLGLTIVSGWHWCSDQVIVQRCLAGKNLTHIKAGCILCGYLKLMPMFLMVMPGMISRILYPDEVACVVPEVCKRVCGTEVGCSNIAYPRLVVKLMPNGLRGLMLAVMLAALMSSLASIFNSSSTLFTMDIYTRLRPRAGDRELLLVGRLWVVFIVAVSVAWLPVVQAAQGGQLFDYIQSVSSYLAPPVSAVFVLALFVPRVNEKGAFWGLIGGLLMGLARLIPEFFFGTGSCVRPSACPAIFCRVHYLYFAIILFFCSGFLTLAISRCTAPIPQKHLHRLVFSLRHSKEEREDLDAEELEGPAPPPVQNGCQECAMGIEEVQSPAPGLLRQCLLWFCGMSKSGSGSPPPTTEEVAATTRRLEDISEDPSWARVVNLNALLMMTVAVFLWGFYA

[7] = Elimination half life in intra arterially dosed dog; conditions: in vivo
[8] = biological target: T4, Solute carrier family 2, facilitated glucose transporter member 1 (Homo sapiens) (UniProt P11166); conditions: 20 uM
T4 sequence (whole entry): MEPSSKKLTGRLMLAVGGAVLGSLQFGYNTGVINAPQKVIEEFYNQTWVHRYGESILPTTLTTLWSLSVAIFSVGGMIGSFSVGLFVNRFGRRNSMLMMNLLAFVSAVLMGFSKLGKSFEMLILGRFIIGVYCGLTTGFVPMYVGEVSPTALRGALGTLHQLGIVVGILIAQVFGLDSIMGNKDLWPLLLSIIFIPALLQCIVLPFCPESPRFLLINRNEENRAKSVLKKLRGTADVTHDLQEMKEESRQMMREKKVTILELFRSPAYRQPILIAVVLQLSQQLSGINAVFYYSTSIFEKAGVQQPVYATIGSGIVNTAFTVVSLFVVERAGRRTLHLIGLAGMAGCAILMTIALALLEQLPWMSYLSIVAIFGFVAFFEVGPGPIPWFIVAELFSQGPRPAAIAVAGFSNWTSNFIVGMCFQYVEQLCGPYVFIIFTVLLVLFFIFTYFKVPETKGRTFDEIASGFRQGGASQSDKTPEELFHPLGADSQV

[9] = Elimination half life in intra arterially dosed rat; conditions: in vivo
[10] = Volume of distribution at steady state in rat; conditions: in vivo
in vivo = conditions: rat, po, 1 mg/kg
[11] = Oral bioavailability in rat; conditions: in vivo
[12] = Fraction unbound in human serum at 10 uM
[13] = Permeability across human Caco-2 cells

EC50 [1]: 6.6 nM
SMILES: Cc1cc(O)c(C(=O)CCc2ccc3occc3c2)c(O[C@@H]2O[C@H](CO)[C@@H](O)[C@H](O)[C@H]2O)c1

EC50 [1]: 1300 nM
SMILES: CCNC(=O)c1c(O)c(Cc2ccc(OC)cc2)cc([C@@H]2O[C@H](CO)[C@@H](O)[C@H](O)[C@H]2O)c1O

fraction unbound at 10 µM [2]: 0.03
CL/F at 1.7 h [3]: 0.288 L/h/kg
half-life [4]: 3 h
inhibition [5]: 8%
EC50 [6]: 3 nM
half-life [7]: 7.4 h
inhibition [8]: 8%
half-life [9]: 4.6 h
Vd [10]: 1.6 L/kg
Cmax at 1.7 h (in vivo): 0.6 µg/mL
bioavailability [11]: 84%
fraction unbound at 10 µM [12]: 0.04
Papp [13]: > 150 nm/s
SMILES: CCOc1ccc(Cc2cc([C@@H]3O[C@H](CO)[C@@H](O)[C@H](O)[C@H]3O)ccc2Cl)cc1 [DAPAGLIFLOZIN]

EC50 [1]: 9.2 nM
SMILES: COc1ccc(Cc2ccccc2O[C@@H]2O[C@H](CO)[C@@H](O)[C@H](O)[C@H]2O)cc1 [SERGLIFLOZIN A]
